Apaf-1 inh = inhibitors of human Apaf-1 apoptosome, primary screen, biochemical, DEVD-Rh110 fluorescence, uHTS. reconstituted apoptosome caspase-3 activity. inhibition, % at 20 µM. 330,000 tested, 0.71% active; active means inhibition of at least 40% at 20 µM;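 further: plate controls were DMSO wells for no effect and DEVD-CHO caspase inhibitor wells for full effect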
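Material: cell-free apoptosome with Apaf-1, procaspase-3 and caspase-9; Buffer or medium: Hepes pH 7.5 with detergent and BSA; Reagent: cytochrome c trigger plus (Z-DEVD)2-Rh110 caspase-3 substrate; Times: compound with Apaf-1, dATP, procaspase-3 30 min, then 50 min reaction, room temperature; Technique: Rh110 fluorescence intensity.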
DNA FID counter = compounds displacing fluorescent DNA intercalator, primary screen, artefact control for HCV NS3 helicase inhibitor project, biochemical, FID fluorescence. DNA fluorescent intercalator displacement. inhibition, % at 7.9 µM. 290,000 tested, 0.17% active. AID 1845, 2009; in the data active means inhibition above about 37%;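 further: 0% = vehicle and 100% = reference compound; higher means more ethidium bromide displaced from hairpin DNA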
UBC13 inh = UBC13 polyubiquitin chain formation inhibitors, primary screen, biochemical, TR-FRET, uHTS; Ubiquitin-conjugating enzyme E2 N (Homo sapiens), P61088; inhibition, % at 20 µM; 330,000 tested, 0.47% active; AID 485273, 2010; in the data active means inhibition above about 45%, passing the limit was not always enough
Target sequence (P61088 whole entry, looked up): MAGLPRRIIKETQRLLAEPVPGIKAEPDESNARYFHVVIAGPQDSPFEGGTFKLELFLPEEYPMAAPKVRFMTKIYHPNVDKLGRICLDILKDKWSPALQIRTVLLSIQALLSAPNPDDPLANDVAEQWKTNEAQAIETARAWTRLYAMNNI
TMEM16A act = TMEM16A chloride channel activators or potentiators, primary screen, cell-based, HTS. Anoctamin-1 (Mus musculus), Q8BHY3. HEK293 TMEM16A/YFP-H148Q/I152L, iodide quench fluorescence; active compounds read low. B-score at 10 µM. 340,000 tested, 0.3% active. AID 623877, 2012;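 active means fluorescence-ratio B-score plate-corrected deviation score at least 3 library SD below zero, with starting fluorescence score within 5 deviations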;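 further: channel opened by trigger with iodide after compound preincubation; score built on the fluorescence ratio of max minus min over baseline; more negative score means more quench and so TMEM16A activation or potentiation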
ANO1 block = TMEM16A chloride channel inhibitors, primary screen, cell-based, HTS. normalized B-score (activity score, 25-100; higher = stronger inhibition) at 10 µM. Anoctamin-1 (Mus musculus), Q8BHY3. 310,000 tested, 1.2% active. HEK293 TMEM16A/YFP iodide influx fluorescence, ionomycin;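 active means ratio plate-corrected score three or more library SD toward inhibition, starting fluorescence score within five deviations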;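 further: score derived from kinetic fluorescence span divided by baseline fluorescence per well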
The depositor's hits bear a star; i = inactive; nt = not tested or not shown. In the library only some 2.4% were active in any assay of this set; here they are far more common.

SMILES | Apaf-1 inh | DNA FID counter | UBC13 inh | TMEM16A act | ANO1 block
C[C@]12C=CC(=O)C=C1CC[C@@H]1C2=CC[C@]2(C)[C@@H](C(=O)CN3CCN(c4cc(N5CCCC5)nc(N5CCCC5)n4)CC3)CC[C@@H]12 | 87* | nt | -22 | i | i
S=C(NCc1cccs1)Nc1ccccc1 | 6 | 3 | 4 | i | i
CC(=O)NC(c1ccc(C(C)C)cc1)c1c(O)ccc2ccccc12 (configuration not stated) | 11 | nt | 2 | i | i
CCOC(=O)c1sc(NC(=O)c2ccc(S(=O)(=O)N(C)C)cc2)nc1C | -4 | -4 | 4 | -14* | i
NS(=O)(=O)c1ccc(-c2cccc(/C=C3\SC(=O)NC3=O)c2)cc1 | 11 | -22 | -16 | -4.9* | i
Cc1[nH]nc(-c2ccc(O)cc2O)c1-c1ccc(Cl)cc1 | 24 | 0 | 15 | i | 100*
C=C(C)CSc1nnc2[nH]c(=O)cc(N)n12 | -4 | 10 | -3 | -6.4* | i
CC(C)(C)c1ccc(-c2n[nH]c(=S)n2Cc2ccccc2)cc1 | 17 | -47 | 2 | i | i
O=C(CSc1nc2c(c(=O)[nH]1)CN(Cc1ccc(F)cc1)CC2)Nc1ccc(F)cc1 | -3 | -8 | -1 | i | i
O=C(CN1CCCCC1)Nc1cc(Cl)ccc1Oc1ccccc1 | 27 | -2 | -4 | i | 100*
CC(C)CC(=O)/C(=C\c1ccc(Cl)cc1Cl)n1cncn1 | nt | -5 | nt | -7.1* | nt
CCN1CCN(Cc2ccc(NC(=O)c3ccc(C)c(NC(=O)c4ccc5n[nH]nc5c4)c3)cc2C(F)(F)F)CC1 | 1 | nt | -9 | i | i
CC(=O)Oc1cc(C(=O)OCC(=O)NC23CC4CC(CC(C4)C2)C3)cc(OC(C)=O)c1OC(C)=O | nt | nt | nt | i | nt
CC1(C)C(=O)OC(c2ccccc2)C2(CCCC2)C1=O (configuration not stated) | -6 | -7 | 8 | i | i
CCn1c(CNC(=O)COc2ccc(C(C)C)cc2)nnc1SCC(=O)Nc1ccccc1C(C)C | 9 | -43 | 7 | i | 25*
c1ccc(Nc2ccnc(Nc3ccccc3)n2)cc1 | 11 | 16 | 26 | i | 25*
CCCc1ccc(Oc2coc3cc(OCC(=O)Nc4ccccc4C)ccc3c2=O)cc1 | 0 | -6 | 0 | -5.2* | i
Cc1ccc(-n2ncc(C(=O)Nc3cc(Cl)cc(Cl)c3)c2C2CCNCC2)cc1C | nt | 43* | nt | i | nt
Cc1cc(-n2c(C)cc(C(=O)CSc3nc4ccccc4c(=O)n3Cc3ccco3)c2C)no1 | 16 | -6 | 3 | -9.1* | i
C=CCSC(=C(C#N)C#N)c1cc2c([nH]1)CCCC2 | 5 | -1 | 0 | i | 100*
Cc1ccc(-c2noc(CCCC(=O)Nc3cccnc3)n2)cc1 | 19 | -9 | -7 | i | 25*
COc1ccc(C(=O)Nc2ccc3oc(-c4cccnc4)nc3c2)cc1OC | 5 | 10 | 6 | i | i
COc1cc([N+](=O)[O-])ccc1NC(=O)CCCOc1cc(C)ccc1C | 13 | 0 | 0 | i | i
COCCN(C(=S)Nc1cccc(OC)c1)C(C)c1cccs1 (configuration not stated) | 6 | -3 | 15 | i | i
O=C1NC(=S)/C(=C\c2ccc(-c3ccccc3Cl)o2)S1 | nt | -15 | nt | -5.8* | i
SMILES | Apaf-1 inh | DNA FID counter | UBC13 inh | TMEM16A act | ANO1 block
CC(C)(CO)NCc1cccc(OCc2ccc(Cl)cc2)c1 | 0 | 23 | 5 | i | i
O=C(CCl)N1CCN2C(=O)c3ccccc3C12c1ccc(Cl)cc1 (configuration not stated) | 12 | -3 | -3 | i | i
O=[N+]([O-])c1cc(S(=O)(=O)Nc2cccc(C(F)(F)F)c2)ccc1-n1nnc2ccccc21 | 18 | -3 | -16 | i | 100*
O=S(=O)(Nc1nc2ccccc2nc1Nc1cccc(S(=O)(=O)N2CCCCC2)c1)c1ccccc1 | 34 | -21 | -3 | i | 100*
COc1cc(NC(=S)N2CCN(S(C)(=O)=O)CC2)cc(OC)c1 | 5 | -7 | -4 | i | i
COc1ccc(OC)c(Cc2nnc(CCC(=O)NCc3ccsc3)o2)c1 | 8 | -9 | -4 | i | i
CCCS(=O)(=O)Nc1ccc2cn[nH]c2c1 | -7 | -5 | -4 | i | i
CS(=O)(=O)c1sc(C#N)c2c1C(=O)CC(c1ccccc1)C2 (configuration not stated) | 6 | -1 | -10 | -11* | i
CCOc1ccc(-n2cc(-c3ccc(OC)c(OC)c3)[nH]c2=S)cc1 | -9 | -20 | -14 | i | i
CCc1ncc(C)nc1CC | -8 | nt | 0 | i | 100*
COc1ccc(-n2c(N)cc(=O)nc2SCC(=O)NC2CCCCC2)cc1 | nt | nt | nt | i | nt
CCCCn1c(NC(=O)c2ccccc2)c(C#N)c2nc3ccccc3nc21 | nt | -8 | nt | i | nt
CCN(CC)CCNC(=O)c1cn(CC)c2cc(N3CCN(C)CC3)c(F)cc2c1=O | -3 | 38* | 15 | i | i
N#CC1=C2SCN(Cc3ccccc3)CN2C(=O)CC1c1ccc2c(c1)OCO2 (configuration not stated) | 7 | -38 | -4 | i | i
Nc1c(C(=O)NCc2ccco2)c2nc3ccccc3nc2n1CCc1ccc(F)cc1 | 78* | -14 | -17 | i | i
Cc1ccc(S(=O)(=O)N2CCOC2CNC(=O)C(=O)NCCCc2ccccc2)cc1 (configuration not stated) | -1 | -43 | -4 | i | i
O=C1C=C(Nc2ccc(F)cc2)c2ccccc2C1=O | 87* | nt | -256 | i | nt
c1ccc2c(c1)OC(CCCN1CCCCC1)c1ccccc1S2 (configuration not stated) | 19 | 38* | 27 | i | i
CCn1c(SCC(=O)N/N=C/c2c[nH]c3ccccc23)nnc1-c1ccc(C(C)(C)C)cc1 | 37 | -24 | -11 | i | 25*
O=[N+]([O-])c1c(Nc2cccc(O)c2)cc(Cl)c2nonc12 | 0 | 10 | -36 | -11* | 25*
CCN(CC)Cc1cc2ccccc2c2c1COC2 | -11 | -3 | 8 | i | 25*
Cc1ccccc1C(=O)N1CCC(C(=O)Nc2ccc(S(=O)(=O)N3C(C)CCCC3C)cc2)CC1 (configuration not stated) | nt | nt | nt | i | nt
O=C(CN1C(=O)c2ccccc2S1(=O)=O)NCCSCc1c(F)cccc1Cl | 11 | -34 | 6 | i | i
